Laboratory results: ChEMBL document CHEMBL3600378 (J Med Chem, 2015)
pEC50: −log10 of the molar value.

Assays:
[1] = molecular target: Beta-3 adrenergic receptor (Homo sapiens, UniProt P13945); experiment: Intrinsic activity at human beta3-adrenergic receptor expressed in CHO cells assessed as increase of cAMP level after 30 mins relative to isoproterenol; format: functional, cell-based
In short: (§1)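 Stably transfected CHO cells expressing human β1, β2 or β3 or marmoset β3 receptor were grown in Ham's F-12 with 10% FBS and geneticin, seeded at 2×10⁴ cells/well and grown about 20 h. Cells spent 15 min serum-free, then 30 min with compound in medium containing HEPES and isobutylmethylxanthine. Lysate cAMP was measured by kit. […] EC50 is the half-maximal concentration for each compound.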

Homo sapiens = organism: Homo sapiens; experiment: Selectivity ratio of EC50 for human beta1-adrenergic receptor to EC50 for human beta3-adrenergic receptor
Rattus norvegicus [2] = experiment: Cardiotoxicity in anesthetized Sprague-Dawley rat assessed as decrease in heart rate at 3 mg/kg, iv measured for 30 mins relative to control; format: toxicity, organism-based; set-up: scale not given: the % may be the effect or the level left; conditions: in vivo, 0.5 h
In short: (§2)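 Male Sprague-Dawley rats (200-300 g) were anesthetized with sodium pentobarbital (50 mg/kg i.p. plus 25 mg/kg s.c.). The compound was injected via the cannulated left femoral vein once BP and HR were stable, and HR and MBP were recorded for 30 min. Results are the maximum % increase or decrease from baseline, as mean ± SEM. Where given, silodosin (0.01 mg/kg iv) preceded the compound.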

[3] = molecular target: T1, Beta-2 adrenergic receptor (Homo sapiens, UniProt P07550); experiment: Agonist activity at human beta2-adrenergic receptor expressed in CHO cells assessed as increase of cAMP level after 30 mins; format: functional, cell-based; in short: as §1
Target sequence in this assay (P07550 whole entry): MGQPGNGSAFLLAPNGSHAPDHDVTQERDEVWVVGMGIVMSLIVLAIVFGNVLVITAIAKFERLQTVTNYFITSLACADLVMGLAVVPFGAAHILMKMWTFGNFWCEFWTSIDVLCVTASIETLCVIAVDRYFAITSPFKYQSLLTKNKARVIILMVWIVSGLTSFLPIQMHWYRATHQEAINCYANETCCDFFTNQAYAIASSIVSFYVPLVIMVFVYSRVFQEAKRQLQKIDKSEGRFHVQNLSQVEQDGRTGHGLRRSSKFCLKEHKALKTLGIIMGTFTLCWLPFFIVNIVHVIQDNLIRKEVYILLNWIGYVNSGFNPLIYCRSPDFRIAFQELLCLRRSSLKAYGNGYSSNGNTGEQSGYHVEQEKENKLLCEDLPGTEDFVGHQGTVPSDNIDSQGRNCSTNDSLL

[4] = molecular target: T1, Beta-2 adrenergic receptor; experiment: Intrinsic activity at human beta2-adrenergic receptor expressed in CHO cells assessed as increase of cAMP level after 30 mins relative to isoproterenol; format: functional, cell-based; in short: as §1
Target sequence in this assay (P07550 whole entry, looked up): as the sequence (P07550 whole entry) above

[5] = molecular target: T2, Alpha-1D adrenergic receptor (Homo sapiens, UniProt P25100); experiment: Agonist activity at human alpha1D-adrenergic receptor
T2 sequence (P25100 whole entry): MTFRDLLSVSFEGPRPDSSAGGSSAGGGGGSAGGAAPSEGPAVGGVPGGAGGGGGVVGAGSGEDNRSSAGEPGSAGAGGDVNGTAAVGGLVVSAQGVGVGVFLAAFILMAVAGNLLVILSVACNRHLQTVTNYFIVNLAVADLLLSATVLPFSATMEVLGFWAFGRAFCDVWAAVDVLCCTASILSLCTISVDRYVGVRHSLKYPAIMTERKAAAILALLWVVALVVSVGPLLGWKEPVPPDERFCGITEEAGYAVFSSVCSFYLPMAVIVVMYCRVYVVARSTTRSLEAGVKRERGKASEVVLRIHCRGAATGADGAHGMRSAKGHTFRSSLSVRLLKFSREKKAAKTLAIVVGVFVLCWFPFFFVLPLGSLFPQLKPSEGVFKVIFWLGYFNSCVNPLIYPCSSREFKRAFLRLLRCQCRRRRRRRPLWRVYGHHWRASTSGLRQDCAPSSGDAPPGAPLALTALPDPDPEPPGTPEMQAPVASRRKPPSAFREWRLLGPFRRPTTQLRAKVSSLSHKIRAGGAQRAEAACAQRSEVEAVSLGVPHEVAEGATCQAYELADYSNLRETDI

Rattus norvegicus [6] = experiment: Cardiotoxicity in anesthetized Sprague-Dawley rat assessed as decrease in mean blood pressure at 3 mg/kg, iv measured for 30 mins relative to control; format: toxicity, organism-based; set-up: scale not given: the % may be the effect or the level left; conditions: in vivo, 0.5 h; in short: as §2
[7] = molecular target: T3, Alpha-1A adrenergic receptor (Homo sapiens, UniProt P35348); experiment: Agonist activity at human alpha1A-adrenergic receptor expressed in HEK293 cells assessed as calcium flux by fluorescence assay; format: functional, cell-based
T3 sequence (P35348 whole entry): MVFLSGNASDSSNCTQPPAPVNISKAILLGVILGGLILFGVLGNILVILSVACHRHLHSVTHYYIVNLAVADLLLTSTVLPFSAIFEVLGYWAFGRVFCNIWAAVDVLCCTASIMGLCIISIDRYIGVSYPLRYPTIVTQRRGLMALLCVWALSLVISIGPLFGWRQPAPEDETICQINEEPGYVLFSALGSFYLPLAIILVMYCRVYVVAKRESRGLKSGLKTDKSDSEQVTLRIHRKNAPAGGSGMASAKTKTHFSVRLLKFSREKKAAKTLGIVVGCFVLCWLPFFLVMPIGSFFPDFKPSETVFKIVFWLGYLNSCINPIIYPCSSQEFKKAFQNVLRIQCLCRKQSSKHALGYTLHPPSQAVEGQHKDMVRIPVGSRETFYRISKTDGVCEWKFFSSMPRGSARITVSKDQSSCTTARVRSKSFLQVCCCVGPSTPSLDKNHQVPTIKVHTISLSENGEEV

[8] = molecular target: T4, Alpha-2B adrenergic receptor (Homo sapiens, UniProt P18089); experiment: Agonist activity at human alpha2B-adrenergic receptor
T4 sequence (P18089 whole entry): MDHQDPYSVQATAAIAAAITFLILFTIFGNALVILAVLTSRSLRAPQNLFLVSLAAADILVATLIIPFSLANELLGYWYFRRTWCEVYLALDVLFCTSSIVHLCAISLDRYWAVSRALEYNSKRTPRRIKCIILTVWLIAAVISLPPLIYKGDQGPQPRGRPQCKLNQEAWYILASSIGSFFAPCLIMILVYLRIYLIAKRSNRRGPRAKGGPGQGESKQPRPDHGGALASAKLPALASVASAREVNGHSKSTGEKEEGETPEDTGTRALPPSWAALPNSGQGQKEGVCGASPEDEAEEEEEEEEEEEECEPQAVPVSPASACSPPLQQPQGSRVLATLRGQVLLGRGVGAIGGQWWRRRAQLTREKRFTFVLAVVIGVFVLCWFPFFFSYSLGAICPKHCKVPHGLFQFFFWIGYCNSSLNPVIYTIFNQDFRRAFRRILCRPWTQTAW

[9] = molecular target: T5, Alpha-1B adrenergic receptor (Homo sapiens, UniProt P35368); experiment: Agonist activity at human alpha1B-adrenergic receptor
T5 sequence (P35368 whole entry): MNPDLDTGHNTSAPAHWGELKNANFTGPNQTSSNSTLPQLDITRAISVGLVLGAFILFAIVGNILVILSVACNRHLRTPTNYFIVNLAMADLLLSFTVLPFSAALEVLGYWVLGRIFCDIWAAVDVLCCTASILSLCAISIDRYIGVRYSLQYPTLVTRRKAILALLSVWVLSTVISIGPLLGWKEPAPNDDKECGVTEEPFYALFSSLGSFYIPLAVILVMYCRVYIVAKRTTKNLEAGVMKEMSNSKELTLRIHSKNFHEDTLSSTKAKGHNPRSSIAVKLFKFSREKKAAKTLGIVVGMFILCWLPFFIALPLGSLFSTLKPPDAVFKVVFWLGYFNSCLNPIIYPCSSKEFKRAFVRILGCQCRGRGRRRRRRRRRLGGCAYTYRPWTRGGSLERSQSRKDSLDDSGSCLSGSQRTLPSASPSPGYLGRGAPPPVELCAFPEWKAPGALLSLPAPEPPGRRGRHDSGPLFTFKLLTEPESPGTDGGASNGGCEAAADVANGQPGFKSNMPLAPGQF

Chain of Beta-3 adrenergic receptor (P13945 whole entry, looked up): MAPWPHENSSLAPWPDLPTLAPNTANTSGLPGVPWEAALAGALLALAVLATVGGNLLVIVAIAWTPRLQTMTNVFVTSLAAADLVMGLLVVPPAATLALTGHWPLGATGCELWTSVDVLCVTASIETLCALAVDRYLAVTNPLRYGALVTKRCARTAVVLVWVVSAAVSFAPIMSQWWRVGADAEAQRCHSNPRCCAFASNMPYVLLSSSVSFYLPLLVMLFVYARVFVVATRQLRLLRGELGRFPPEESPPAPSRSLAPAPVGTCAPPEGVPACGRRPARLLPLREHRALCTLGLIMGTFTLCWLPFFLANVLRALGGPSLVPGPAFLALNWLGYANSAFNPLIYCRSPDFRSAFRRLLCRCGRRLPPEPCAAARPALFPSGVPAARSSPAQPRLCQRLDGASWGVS

## Cc1n[nH]c2cc(OCCNC[C@H](O)c3cccc(NS(C)(=O)=O)c3)ccc12
[1]
  Intrinsic activity: 82%
Homo sapiens
  Ratio EC50: > 476
Rattus norvegicus [2]
  Activity: 8.8%
[3]
  pEC50: < 5.00
[4]
  Intrinsic activity: 4%
[5]
  pEC50: < 5.00
Rattus norvegicus [6]
  Activity: 8.5%
[7]
  pEC50: 6.66
[8]
  pEC50: < 5.00
[9]
  pEC50: < 5.00
